Measurements as given in ChEMBL document CHEMBL4184327, “Aromatic-Based Design of Highly Active and Noncalcemic Vitamin D Receptor Agonists” (J Med Chem, 2018).
Active and inactive are the calls of the source. The rule behind the calls is not given here.

Columns and labels:
[1] = tested on: SK-OV-3; assay: Antiproliferative activity against 2D culture of human SKOV3 cells assessed as cell proliferation at 100 nM after 48 hrs by MTT assay; type: functional; conditions: SK-OV-3, 48 h, read-out: Activity
How it was run: (§1)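 MTT assay in 2D cultures; cells grown in DMEM with 10% FBS, penicillin/streptomycin, 2 mM L-glutamine at 37 °C in 5% CO2, then treated in charcoal-treated FCS medium for 48 h at 100 nM. Ethanol vehicle controls; proliferation expressed as percentage ± SD of vehicle-treated cells.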

[2] = tested on: MCF7; assay: Antiproliferative activity against 2D culture of human MCF7 cells assessed as cell proliferation at 100 nM after 48 hrs by MTT assay; type: functional; conditions: MCF7, 48 h, read-out: Activity; how it was run: as §1
[3] = Antiproliferative activity against 2D culture of human HaCaT cells assessed as cell proliferation at 100 nM after 48 hrs by MTT assay; type: cell-based; conditions: HaCaT cells (2D culture), read-out: Activity; how it was run: as §1
[4] = tested on: HaCaT; assay: Induction of human HaCaT cell differentiation at 100 nM after 48 hrs; type: functional, cell-based
How it was run: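 HaCaT keratinocytes treated with 100 nM for 48 hours in charcoal-treated FCS medium, ethanol vehicle control, and differentiation then assessed.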

[5] = tested on: MCF7; assay: Antiproliferative activity against 3D culture of human MCF7 cells assessed as cell proliferation at 100 nM after 5 days by DAPI staining-based phase contrast microscopic method; type: functional; conditions: MCF7, 120 h, read-out: Activity
How it was run: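 Three-dimensional MCF-7 cultures treated 5 days with 10^-7 M in charcoal-treated FCS medium; ethanol vehicle. Phase-contrast photographs taken, sphere diameters traced manually across each sphere and scored as relative units; proliferation given as percentage ± SD of vehicle-treated cells.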

[6] = tested on: PC-3; assay: Antiproliferative activity against 2D culture of human PC3 cells assessed as cell proliferation at 100 nM after 48 hrs by MTT assay; type: functional; conditions: PC-3, 48 h, read-out: Activity; how it was run: as §1
[7] = molecular target: T1, Vitamin D3 receptor (Homo sapiens) (UniProt P11473); assay: Displacement of fluormone from human full length VDR after 2 hrs by fluorescence polarization assay relative to 1,25D; conditions: concentration not given here
T1 sequence (whole entry): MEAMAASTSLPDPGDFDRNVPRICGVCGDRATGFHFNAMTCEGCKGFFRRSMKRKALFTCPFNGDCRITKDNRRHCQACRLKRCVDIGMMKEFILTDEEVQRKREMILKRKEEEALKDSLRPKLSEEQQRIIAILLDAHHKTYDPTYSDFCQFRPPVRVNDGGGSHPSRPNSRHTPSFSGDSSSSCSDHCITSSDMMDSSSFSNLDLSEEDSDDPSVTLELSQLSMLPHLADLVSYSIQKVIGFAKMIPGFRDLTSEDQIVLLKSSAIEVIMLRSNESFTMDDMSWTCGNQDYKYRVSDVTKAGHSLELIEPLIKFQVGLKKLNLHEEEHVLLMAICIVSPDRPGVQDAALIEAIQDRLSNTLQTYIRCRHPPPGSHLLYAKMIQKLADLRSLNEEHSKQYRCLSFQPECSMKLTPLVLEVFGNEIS
How it was run: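 Competitive fluorescence polarization VDR binding kit used per manufacturer conditions; compounds tested from 10^-11 to 10^-5 M. IC50 calculated from averaged measurements; activity also expressed as percentage with 1,25D set to 100%.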

[8] = tested on: Mus musculus; assay: Hypercalcemic activity in CD1 mouse assessed as serum calcium levels at 0.3 ug/kg, ip administered every other day for 3 weeks measured on […] relative to 1,25D; type: ADME, organism-based; conditions: in vivo, 0.0003 mg/kg, 504 h
How it was run: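 Mice dosed every other day for 21 days at 0.3 µg/kg, n=5 per group, with vehicle controls; serum calcium reported as mean ± SD.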

[9] = molecular target: T2, Vitamin D3 receptor (Homo sapiens, UniProt P11473); assay: Displacement of fluormone from human full length VDR after 2 hrs by fluorescence polarization assay
T2 sequence (P11473 whole entry): T1 sequence (whole entry)

[10] = molecular target: T2, Vitamin D3 receptor; assay: Agonist activity at VDR in human MCF7 cells assessed as increase in transcription of CYP24A1 gene after 24 hrs by luciferase reporter gene assay; type: cell-based
[11] = molecular target: T1, Vitamin D3 receptor (Homo sapiens); assay: Agonist activity at VDR in human MCF7 cells assessed as transcription of CYP24A1 gene after 24 hrs by luciferase reporter gene assay relative to 1,25D; type: cell-based
How it was run: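 Cells transfected with 1 µg pCYP24A1-Luc plasmid (luciferase under a consensus VDRE from the 24-hydroxylase promoter); after 24 h medium replaced with compound at 10^-11 to 10^-6 M. Bioluminescence imaged and total photon counts quantified. EC50 from dose-response curves as concentration raising luciferase activity by 50%; ratio given as analogue EC50 relative to 1,25D.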

[12] = tested on: Mus musculus; assay: Toxicity in CD1 mouse assessed as effect on liver at 0.5 to 5 ug/kg, ip administered every other day for 3 weeks measured on […] by hematoxylin and eosin staining-based assay; type: organism-based; conditions: in vivo, 504 h
[13] = tested on: MDA-MB-231; assay: Antitumor activity against luciferase expressing human MDA-MB-231 cells xenografted in SCID mouse assessed as increase in mouse survival at 1 ug/kg, ip administered every other day starting from day 10 post tumor implantation to day 60; type: functional, organism-based
How it was run: (§2)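 SCID mice given subcutaneous MDA-MB-231-luc cells; ten days later (treatment day 0) split into two groups, dosed i.p. at 1 µg/kg in sesame oil, controls sesame oil. Tumor growth followed by in vivo bioluminescence imaging (photon flux) every 7 days until day 28; survival followed to day 60.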

[14] = tested on: Mus musculus; assay: Toxicity in CD1 mouse assessed as effect on kidney at 0.5 to 5 ug/kg, ip administered every other day for 3 weeks measured on […] by hematoxylin and eosin staining-based assay; type: organism-based; conditions: in vivo, 504 h
[15] = tested on: MDA-MB-436; assay: Cytotoxicity against 3D culture of cancer stem cells derived from human MDA-MB-436 cells assessed as decrease in growth of mammospheres at 100 nM after 5 days by DAPI staining-based phase contrast microscopic method; type: functional, cell-based
How it was run: (§3)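 MDA-MB-436 cells enriched in cancer stem cells grown in a commercial 3D sphere assay per manufacturer's instructions; ethanol or compound (10^-8 or 10^-7 M) added for 5 days. Mammosphere number and diameter quantified from phase-contrast images by manual diameter tracing.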

[16] = tested on: MDA-MB-436; assay: Cytotoxicity against 3D culture of cancer stem cells derived from human MDA-MB-436 cells assessed as decrease in number of mammospheres at 100 nM after 5 days by DAPI staining-based phase contrast microscopic method; type: functional, cell-based; how it was run: as §3
[17] = tested on: Mus musculus; assay: Toxicity in CD1 mouse assessed as body weight loss at 0.5 to 5 ug/kg, ip administered every other day for 3 weeks measured every week during compound dosing; type: organism-based; conditions: in vivo, 504 h
[18] = tested on: MDA-MB-231; assay: Antitumor activity against luciferase expressing human MDA-MB-231 cells xenografted in SCID mouse assessed as tumor growth inhibition at 1 ug/kg, ip administered every other day measured every 7 days […] to day 28 post last dose; type: functional, organism-based; how it was run: as §2
[19] = tested on: Mus musculus; assay: Hypercalcemic activity in CD1 mouse serum at 0.5 to 5 ug/kg, ip administered every other day for 3 weeks measured on […]; type: ADME, organism-based; conditions: in vivo, 504 h

| SMILES | growth at 0.1 µM [1] | growth at 0.1 µM [2] | viability at 48 h, 0.1 µM [3] | Activity [4] | growth at 0.1 µM [5] | growth at 0.1 µM [6] | inhibition [7] | Activity [8] | IC50 [9] | EC50 [10] | Activity [11] | Activity [12] | Activity [13] | Activity [14] | Activity [15] | Activity [16] | Activity [17] | TGI [18] | Activity [19] |
| --- | --- | --- | --- | --- | --- | --- | --- | --- | --- | --- | --- | --- | --- | --- | --- | --- | --- | --- | --- |
| C=C1/C(=C\C=C2/CCC[C@]3(C)[C@@H]([C@H](C)CCCC(C)(C)O)CC[C@@H]23)C[C@@H](O)C[C@@H]1O [CALCITRIOL] | 78% | 66% | 69% | Active | 61% | 77% |  |  |  |  |  |  |  |  |  |  |  |  |  |
| C=C1/C(=C\C=C(/CCCCCC)c2cccc(CCCCCC(C)(C)O)c2)C[C@@H](O)C[C@@H]1O | 76% | 78% | 74% | Active | 79% | 80% | 9% | 0% | 8.3 to 40 nM | 10 to 13 nM | 17% |  |  |  |  |  |  |  |  |
| C=C1/C(=C\C=C(/CCC)c2cccc(CCCCCC(C)(C)O)c2)C[C@@H](O)C[C@@H]1O | 82% | 69% | 71% | Active | 74% | 83% | 10% | 41% | 5.6 to 55 nM | 8.6 to 9.9 nM | 21% |  |  |  |  |  |  |  |  |
| C=C1/C(=C\C=C(/CC)c2cccc(CCCCCC(C)(C)O)c2)C[C@@H](O)C[C@@H]1O | 78% | 65% | 68% | Active | 69% | 78% | 24% | 0% | 4.5 to 11 nM | 5.6 to 6.2 nM | 33% | Non-Toxic | Active | Non-Toxic | Active | Active | Non-Toxic | Active | Non-Toxic |
| C=C1/C(=C\C=C(/CCCC)c2cccc(CCCCCC(C)(C)O)c2)C[C@@H](O)C[C@@H]1O | 81% | 74% | 71% | Active | 84% | 84% | 12% | 34% | 10 to 18 nM | 9 to 11 nM | 19% |  |  |  |  |  |  |  |  |
| C=C1/C(=C\C=C(/CCCCCCC)c2cccc(CCCCCC(C)(C)O)c2)C[C@@H](O)C[C@@H]1O | 83% | 69% | 71% | Active | 55% | 79% | 7% | 0% | 3.5 to 160 nM | 29 to 40 nM | 5% |  |  |  |  |  |  |  |  |
